Reference: ChEMBL document CHEMBL4393735, “Molecular modelling, synthesis, and biological evaluations of a 3,5-disubstituted isoxazole fatty acid analogue as a PPARα-selective agonist” (Bioorg Med Chem, 2019)
Activity calls are given as the source filed them.

Assays:
[1] = molecular target: T1, Peroxisome proliferator-activated receptor alpha (Homo sapiens) (UniProt Q07869); experiment: Agonist activity at full length human FLAG-tagged GAL4-DBD fused PPARalpha LBD (168 to 468 residues) expressed in COS1 cells at 25 to 50 uM measured after 18 hrs by dual luciferase reporter gene assay relative to pirinixic acid; type: cell-based
T1 sequence (whole entry): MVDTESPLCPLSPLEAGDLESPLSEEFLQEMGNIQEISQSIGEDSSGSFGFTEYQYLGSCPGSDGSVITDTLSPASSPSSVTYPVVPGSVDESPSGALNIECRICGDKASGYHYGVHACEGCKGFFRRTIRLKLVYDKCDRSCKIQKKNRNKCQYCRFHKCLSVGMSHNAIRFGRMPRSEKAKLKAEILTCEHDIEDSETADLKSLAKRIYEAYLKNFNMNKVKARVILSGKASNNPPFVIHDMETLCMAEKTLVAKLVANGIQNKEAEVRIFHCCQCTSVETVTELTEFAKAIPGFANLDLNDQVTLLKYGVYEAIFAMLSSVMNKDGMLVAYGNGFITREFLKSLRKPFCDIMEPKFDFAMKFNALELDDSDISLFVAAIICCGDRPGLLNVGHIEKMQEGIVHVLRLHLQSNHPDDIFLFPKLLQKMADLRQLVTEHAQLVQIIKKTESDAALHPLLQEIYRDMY
Procedure, shortened: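 COS-1 cells were transfected with GAL4-DBD–PPARα-LBD, a 5×UAS luciferase reporter and a Renilla control. After 6 h, cells were treated with 0, 25 or 50 μM test compound or pirinixic acid in 0.1% DMSO (final) for 18 h. Dual-luciferase read-out, firefly/Renilla ratio, normalized to DMSO control and GAL4.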

[2] = molecular target: T2, Peroxisome proliferator-activated receptor alpha (Mus musculus) (UniProt P23204); experiment: Agonist activity at PPARalpha in C57BL/6N mouse primary hepatocytes assessed as SREBF1 mRNA expression at 50 uM measured after 18 hrs by qRT-PCR analysis; type: cell-based
T2 sequence (whole entry): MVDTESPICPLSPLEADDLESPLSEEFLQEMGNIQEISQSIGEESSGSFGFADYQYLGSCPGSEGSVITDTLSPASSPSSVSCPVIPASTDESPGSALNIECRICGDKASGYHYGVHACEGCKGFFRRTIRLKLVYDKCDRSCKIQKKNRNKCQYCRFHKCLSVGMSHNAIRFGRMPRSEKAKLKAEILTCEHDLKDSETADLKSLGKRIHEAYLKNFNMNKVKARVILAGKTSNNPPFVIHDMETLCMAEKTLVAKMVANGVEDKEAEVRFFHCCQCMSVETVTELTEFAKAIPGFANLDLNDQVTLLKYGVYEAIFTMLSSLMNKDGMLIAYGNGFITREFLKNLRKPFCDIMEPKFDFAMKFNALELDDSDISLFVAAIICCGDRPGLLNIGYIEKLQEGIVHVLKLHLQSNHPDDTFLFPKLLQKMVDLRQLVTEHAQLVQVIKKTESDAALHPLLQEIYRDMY
Procedure, shortened: (§1)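 Treatment for 18 h at 50 μM (or 1 μM for the 1 μM agents), DMSO vehicle. Harvested for qPCR. mRNA normalized to TBP by the comparative threshold method, expressed relative to DMSO control. Two biological replicates run in duplicate, mean ± SEM. Primary hepatocytes came from male C57BL/6N mice aged 7–8 weeks, isolated by portal-vein perfusion and digestion, seeded on collagen I and used on day 2. HuH-7 cells were kept in DMEM with 10% FBS and ITS.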

COS-1 = experiment: Cytotoxicity against African green monkey COS1 cells assessed as reduction in cell viability at 10^-4 M by XTT based assay; settings: chlorocebus aethiops, cos-1, 100 µM
Procedure, shortened: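 COS-1 cells were treated across the same concentration series as the GAL4 dose-response runs. Cytotoxicity was measured as LDH released into medium (absorbance 492/750 nm) and by XTT viability assay (absorbance 450/690 nm). Results expressed relative to control.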

[3] = molecular target: T2, Peroxisome proliferator-activated receptor alpha (Mus musculus); experiment: Agonist activity at PPARalpha in C57BL/6N mouse primary hepatocytes assessed as SCD1 mRNA expression at 50 uM measured after 18 hrs by qRT-PCR analysis; type: cell-based; procedure, shortened: as §1
SGBS [4] = experiment: Upregulation of FABP4 gene expression in human preadipocyte derived from Simpson-Golabi-Behmel syndrome (SGBS) patient at 25 uM measured for 12 days by qRT-PCR analysis; type: functional, cell-based
Procedure, shortened: (§2)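 SGBS cells were differentiated with serum-free induction medium containing 25 μM test agent, 2 μM rosiglitazone or 0.1% DMSO from day 0. IBMX and dexamethasone were removed on day 4 and medium was renewed on day 8. RNA was taken on days 0, 4, 8 and 12 for qPCR, normalized to TBP and to day 0. At least three biological replicates in duplicate, two-way ANOVA with Bonferroni.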

[5] = molecular target: T2, Peroxisome proliferator-activated receptor alpha (Mus musculus); experiment: Agonist activity at PPARalpha in C57BL/6N mouse primary hepatocytes assessed as activation of Cpt1a mRNA expression at 50 uM measured after 18 hrs by qRT-PCR analysis; type: cell-based; procedure, shortened: as §1
[6] = molecular target: T3, Peroxisome proliferator-activated receptor gamma (Homo sapiens) (UniProt P37231); experiment: Agonist activity at full length human FLAG-taggedGAL4-DBD fused PPARgamma LBD (205 to 505 residues) expressed in COS1 cells at 25 to 50 uM measured after 18 hrs by dual luciferase reporter gene assay; type: cell-based
T3 sequence (whole entry): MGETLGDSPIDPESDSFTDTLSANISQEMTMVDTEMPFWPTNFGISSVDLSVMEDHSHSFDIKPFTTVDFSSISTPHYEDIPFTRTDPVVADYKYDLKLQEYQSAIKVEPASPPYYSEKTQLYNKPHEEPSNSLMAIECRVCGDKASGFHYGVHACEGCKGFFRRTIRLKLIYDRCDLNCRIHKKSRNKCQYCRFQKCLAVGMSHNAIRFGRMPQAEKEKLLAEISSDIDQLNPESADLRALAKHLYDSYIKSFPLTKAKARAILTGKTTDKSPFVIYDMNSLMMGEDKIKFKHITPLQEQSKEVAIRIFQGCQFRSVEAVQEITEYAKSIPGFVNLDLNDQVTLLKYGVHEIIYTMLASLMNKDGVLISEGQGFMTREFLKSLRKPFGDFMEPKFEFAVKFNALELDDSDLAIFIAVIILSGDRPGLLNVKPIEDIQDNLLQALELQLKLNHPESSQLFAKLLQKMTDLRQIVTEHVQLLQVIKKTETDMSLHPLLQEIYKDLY
Procedure, shortened: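 COS-1 cells were transfected using Lipofectamine 2000 with GAL4-DBD–human NR-LBD plasmid, a 5×UAS-SV40 firefly luciferase reporter and pRL-CMV. After 6 h, cells were treated with 0, 25 or 50 μM in 0.1% DMSO (final) for 18 h. Firefly signal was normalized to Renilla, then to DMSO control and GAL4-only. Three biological replicates in quadruplicate, mean ± SEM, two-way ANOVA with Bonferroni.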

SGBS [7] = experiment: Upregulation of ACSL1 gene expression in human preadipocyte derived from Simpson-Golabi-Behmel syndrome (SGBS) patient at 25 uM measured for 12 days by qRT-PCR analysis; type: functional, cell-based; procedure, shortened: as §2
[8] = molecular target: T1, Peroxisome proliferator-activated receptor alpha (Homo sapiens); experiment: Agonist activity at PPARalpha in human Huh7 cells assessed as SREBF1 mRNA expression at 50 uM measured after 18 hrs by qRT-PCR analysis; type: cell-based; procedure, shortened: as §1

fold change (FC) [1]: 2.5
Activity [2]: Active
Activity [3]: Active
Activity [5]: Active
Activity [6]: inactive
Activity [8]: inactive
Compound: CCCCCCCc1cc(CCCCCC(=O)O)no1
Activity (COS-1): Toxic
Activity (SGBS [4]): Active
Activity (SGBS [7]): Active
